Data reported in ChEMBL document CHEMBL1124255, “7-substituted 5-amino-1-cyclopropyl-6,8-difluoro-1,4-dihydro-4-oxo-3- quinolinecarboxylic acids: synthesis and biological activity of a new class of quinolone antibacterials” (J Med Chem, 1988).
pIC50: −log10 of the molar value. ≈ marks a conversion by molar mass, not a printed value.

Assays:
DNA gyrase = DNA gyrase (Escherichia coli, UniProt P0AES4+P0AES6); assay: 50% inhibitory concentration against DNA-gyrase; format: protein-complex assay
Enterobacter cloacae = assay: Antibacterial activity against Enterobacter cloacae MA2646; format: functional
Escherichia coli [1] = assay: Antibacterial activity against Escherichia coli H560; format: functional
In short: (§1)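 Minimum inhibitory concentration measured by standard microtitration, run as part of a panel of 11 bacterial organisms.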

Klebsiella pneumoniae = assay: Antibacterial activity against Klebsiella pneumoniae MGH-2; format: functional; in short: as §1
Pseudomonas aeruginosa = assay: Antibacterial activity against Pseudomonas aeruginosa UI-18; format: functional; in short: as §1
Staphylococcus aureus [2] = assay: Antibacterial activity against Staphylococcus aureus UC76; format: functional; in short: as §1
Streptococcus pyogenes = assay: Antibacterial activity against Streptococcus pyogenes C203; format: functional; in short: as §1
Providencia rettgeri = assay: Antibacterial activity against Providencia rettgeri M1771; format: functional; in short: as §1
Streptococcus pneumoniae = assay: Antibacterial activity against Streptococcus pneumoniae SV-1; format: functional; in short: as §1
Escherichia coli [3] = assay: Antibacterial activity against Escherichia coli Vogel; format: functional; in short: as §1
Enterococcus faecalis = assay: Antibacterial activity against Streptococcus faecalis MGH-2; format: functional; in short: as §1
Staphylococcus aureus [4] = assay: Antibacterial activity against Staphylococcus aureus H-228; format: functional; in short: as §1
Escherichia coli [5] = assay: Median protective dose against Escherichia coli, determined in acute, lethal systemic infection in female charles river CD-1 mice (po); format: functional; details: Escherichia coli, po; read-out: PD50
In short: (§2)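 Female Charles River CD-1 mice (18-22 g) were challenged intraperitoneally with about 100 median lethal doses in 0.5 mL 5% hog gastric mucin. Single compound doses in a twofold rising series were given in 0.5 mL at the time of challenge: sc as aqueous solution, po by gavage in 5% gum acacia. Groups of eight mice were used per dose. PD50 was estimated from survival percentages by log probit.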

Escherichia coli [6] = assay: Median protective dose against Escherichia coli, determined in acute, lethal systemic infection in female charles river CD-1 mice (sc); format: functional; details: read-out: PD50; in short: as §2

| Compound | pIC50 (DNA gyrase) | MIC (Enterobacter cloacae) [µg/mL] | MIC (Escherichia coli [1]) [µg/mL] | MIC (Klebsiella pneumoniae) [µg/mL] | MIC (Pseudomonas aeruginosa) [µg/mL] | MIC (Staphylococcus aureus [2]) [µg/mL] | MIC (Streptococcus pyogenes) [µg/mL] | MIC (Providencia rettgeri) [µg/mL] | MIC (Streptococcus pneumoniae) [µg/mL] | MIC (Escherichia coli [3]) [µg/mL] | MIC (Enterococcus faecalis) [µg/mL] | MIC (Staphylococcus aureus [4]) [µg/mL] | ED50 (Escherichia coli [5]) [mg/kg] | ED50 (Escherichia coli [6]) [mg/kg] |
| --- | --- | --- | --- | --- | --- | --- | --- | --- | --- | --- | --- | --- | --- | --- |
| CCNCC1CCN(c2c(F)c(NC(C)=O)c3c(=O)c(C(=O)O)cn(C4CC4)c3c2F)C1 (configuration not stated) | < 3.65 | > 25 | 12.5 (≈ 27.9 µM) | > 25 | > 25 | 3.1 (≈ 6.91 µM) | 12.5 (≈ 27.9 µM) | > 25 | 6.3 (≈ 14 µM) | > 25 | 12.5 (≈ 27.9 µM) | 12.5 (≈ 27.9 µM) | – | – |
| CCNCC1CCN(c2c(F)c(NC)c3c(=O)c(C(=O)O)cn(C4CC4)c3c2F)C1 (configuration not stated) | 4.48 | 0.4 (≈ 0.951 µM) | 0.05 (≈ 0.119 µM) | 0.4 (≈ 0.951 µM) | 3.1 (≈ 7.37 µM) | 0.025 (≈ 0.0595 µM) | 0.1 (≈ 0.238 µM) | 1.6 (≈ 3.81 µM) | 0.025 (≈ 0.0595 µM) | 0.2 (≈ 0.476 µM) | 0.1 (≈ 0.238 µM) | 0.025 (≈ 0.0595 µM) | 11 | 5 |
| CC(=O)Nc1c(F)c(N2CCNCC2)c(F)c2c1c(=O)c(C(=O)O)cn2C1CC1 | < 3.61 | > 25 | > 25 | > 25 | > 25 | > 25 | > 25 | > 25 | > 25 | > 25 | > 25 | > 25 | – | – |
| CN1CCN(c2c(F)c(N(C)C)c3c(=O)c(C(=O)O)cn(C4CC4)c3c2F)CC1 | < 3.31 | > 25 | > 25 | > 25 | > 25 | > 25 | > 25 | > 25 | > 25 | > 25 | > 25 | > 25 | – | – |
| CN1CCN(c2c(F)c(N)c3c(=O)c(C(=O)O)cn(C4CC4)c3c2F)CC1 | 5.13 | 0.013 (≈ 0.0344 µM) | 0.003 (≈ 0.00793 µM) | 0.013 (≈ 0.0344 µM) | 0.1 (≈ 0.264 µM) | 0.025 (≈ 0.0661 µM) | 0.4 (≈ 1.06 µM) | 0.05 (≈ 0.132 µM) | 0.2 (≈ 0.529 µM) | 0.013 (≈ 0.0344 µM) | 0.1 (≈ 0.264 µM) | 0.05 (≈ 0.132 µM) | 2.2 | 1.1 |
| O=C(O)c1cn(C2CC2)c2cc(N3CCNCC3)c(F)cc2c1=O [CIPROFLOXACIN] | – | – | 0.025 (≈ 0.0754 µM) | 0.1 (≈ 0.302 µM) | 0.4 (≈ 1.21 µM) | 0.2 (≈ 0.604 µM) | 0.8 (≈ 2.41 µM) | 0.1 (≈ 0.302 µM) | 1.6 (≈ 4.83 µM) | – | 0.8 (≈ 2.41 µM) | 3.1 (≈ 9.36 µM) | 1.2 | 0.3 |
| CC1COc2c(N3CCN(C)CC3)c(F)cc3c(=O)c(C(=O)O)cn1c23 (configuration not stated) [OFLOXACIN] | – | 0.1 (≈ 0.277 µM) | 0.1 (≈ 0.277 µM) | 0.1 (≈ 0.277 µM) | 0.4 (≈ 1.11 µM) | 0.1 (≈ 0.277 µM) | 0.8 (≈ 2.21 µM) | 0.1 (≈ 0.277 µM) | 0.8 (≈ 2.21 µM) | 0.1 (≈ 0.277 µM) | 0.8 (≈ 2.21 µM) | 0.4 (≈ 1.11 µM) | 2 | 0.8 |
| CCNCC1CCN(c2c(F)cc3c(=O)c(C(=O)O)cn(C4CC4)c3c2F)C1 (configuration not stated) [PD-117558] | 5.45 | 0.2 (≈ 0.511 µM) | 0.025 (≈ 0.0639 µM) | 0.1 (≈ 0.255 µM) | 0.4 (≈ 1.02 µM) | 0.006 (≈ 0.0153 µM) | 0.025 (≈ 0.0639 µM) | 0.2 (≈ 0.511 µM) | 0.025 (≈ 0.0639 µM) | 0.05 (≈ 0.128 µM) | 0.025 (≈ 0.0639 µM) | 0.05 (≈ 0.128 µM) | 4.2 | 1 |
